# Results pooled from the literature.
# Compare with care: the assays were run in different laboratories.
# Cell line: HT-29
Compound,observed,method,time,IC50
CC(=O)c1cccc(/N=N/c2cc(/C=C/C(=O)O)ccc2O)c1,cell growth or viability,MTT,,> 50 µM
NCCC(=O)Nc1ccc(-n2nc(C(F)(F)F)cc2-c2ccc3c(c2)oc2ccccc23)cc1,cell growth or viability,MTT,24 h,7.2 µg/mL
COc1ccc2c(c1)/C(=N/NC(=O)c1cc3ccccc3[nH]1)C(=O)N2C,cell growth or viability,,,5.73 µM
CC[C@H](C)C(=O)O[C@H]1C[C@@H](C)C=C2C=C[C@H](C)[C@H](CC[C@@H]3C[C@@H](O)CC(=O)O3)[C@H]21,cell growth or viability,SRB,72 h,7.26 µg/mL
COc1ccc2c(c1)/C(=N/NC(=O)c1cc3ccccc3[nH]1)C(=O)N2,cell growth or viability,,,> 30 µM
Cc1occc(=O)c1[O-].[Cl-].[W+4].c1cc[cH-]c1.c1cc[cH-]c1,cell growth or viability,MTT,,540 µM
O=c1[nH]c(=O)n([C@H]2C[C@H](O)[C@@H](CO)O2)cc1F,cell growth or viability,SRB,72 h,0.056 µM
CCOc1cc(OCC)cc(C(=O)O[C@@H]2CN3Cc4c(cc5c(c4OC)OCO5)[C@@]24C=C[C@H](OC)C[C@@H]34)c1,cell growth or viability,WST-1,,> 10 µM
CC(=O)c1ccc(N=Nc2c(C(=O)O)cc(O)c(O)c2O)cc1,cell growth or viability,MTT,,14.6 µM
CN1C(=O)/C(=N\NC(=O)c2cc3ccccc3[nH]2)c2cc(Br)ccc21,cell growth or viability,,,3.68 µM
COc1cccc(C(=O)O[C@@H]2CN3Cc4c(cc5c(c4OC)OCO5)[C@@]24C=C[C@H](OC)C[C@@H]34)c1,cell growth or viability,WST-1,,> 10 µM
CC(C)n1c(/C=C/C(O)CC(O)CC(=O)O)c(-c2ccc(F)cc2)c2ccccc21 (stereo not shown),cell growth or viability,SRB,72 h,1.67 µg/mL
CN1C(=O)/C(=N\NC(=O)c2cc3ccccc3[nH]2)c2ccccc21,cell growth or viability,,,12.9 µM
CC(=O)O[C@H]1C(=O)[C@@]2(C)[C@H]([C@H](OC(=O)c3ccccc3)[C@]3(O)C[C@H](OC(=O)[C@H](O)[C@@H](NC(=O)c4ccccc4)c4ccccc4)C(C)=C1C3(C)C)[C@]1(OC(C)=O)CO[C@@H]1C[C@@H]2O,cell growth or viability,,,0.0006 µM
NCC(=O)Nc1ccc(-n2nc(C(F)(F)F)cc2-c2ccc3c(c2)Nc2ccccc2S3)cc1,cell growth or viability,MTT,24 h,6.2 µg/mL
COc1ccc(C(=O)O[C@@H]2CN3Cc4c(cc5c(c4OC)OCO5)[C@@]24C=C[C@H](OC)C[C@@H]34)cc1OC,cell growth or viability,WST-1,,> 10 µM
C#Cc1cc(Nc2nccc(Oc3ccc(NC(=O)Nc4cc(C(C)(C)C)nn4-c4ccc(C)cc4)c4ccccc34)n2)cc(C(=O)NCCOCCOCCOC)c1,IL-8 release,,24 h,0.0018 µM
COc1c(C)c(OC)c2c(c1C)OC(c1ccccc1)CC2=O (stereo not shown),cell growth or viability,SRB,72 h,> 50 µM
COc1cc(Nc2nccc(-c3cnn4nc(OC)ccc34)n2)cc(C(F)(F)F)c1,cell growth or viability,ATP luminescence,,0.33 µM
CCC[C@H](Nc1nc(-c2ccc(NC(=O)NCC)c(OC)c2)ncc1C)c1cccnc1,cell growth or viability,fluorescence,72 h,0.0393 µM
O=C(N/N=C1\C(=O)N(c2ccccc2)c2ccccc21)c1cc2ccccc2[nH]1,cell growth or viability,,,6.34 µM
CCN(CC)CCNC(=O)c1c(C)[nH]c(/C=C2\C(=O)Nc3ccc(F)cc32)c1C,cell growth or viability,,,10.1 µM
O=C1Nc2ccc(Br)cc2/C1=N/NC(=O)c1cc2ccccc2[nH]1,cell growth or viability,,,21.9 µM
c1csc([I+]c2cccs2)c1,cell growth or viability,trypan blue,48 h,~2.5 µM
CC(=O)c1ccc(/N=N/c2cc(/C=C/C(=O)O)ccc2O)cc1,cell growth or viability,MTT,,> 50 µM
Cc1nc(Nc2ncc(C(=O)Nc3c(C)cccc3Cl)s2)cc(N2CCN(CCO)CC2)n1,IL-8 release,,24 h,> 2.05 µM
O=C(O)c1cc(O)c(O)c(O)c1,cell growth or viability,MTT,,16.3 µM
F[B-](F)(F)F.[Fe+3].c1cc[cH-]c1.c1cc[cH-]c1,cell growth or viability,MTT,,180 µM
